What was measured:
[1] = test system: SNB-75; assay: Growth inhibition of human SNB75 cells at 10 uM after 48 hrs; type: functional; conditions: SNB-75, 48 h, read-out: GI
Method in brief: (§1)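 NCI 60-cell-line disease-oriented human tumor panel, single-dose primary screen at 10 µM. Data given as mean-graph percent growth of treated cells, reported as percent growth inhibition (GI %).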

[2] = target: T1, Dihydrofolate reductase (Bos taurus, UniProt P00376); assay: Inhibition of bovine liver DHFR measured for every 1 min of 10 mins
T1 sequence (P00376 whole entry): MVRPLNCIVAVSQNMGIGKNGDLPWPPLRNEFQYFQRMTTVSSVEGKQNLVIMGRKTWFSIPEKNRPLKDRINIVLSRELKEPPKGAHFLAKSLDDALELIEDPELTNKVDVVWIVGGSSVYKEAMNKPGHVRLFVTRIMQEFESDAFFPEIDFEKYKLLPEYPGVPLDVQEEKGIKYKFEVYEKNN

[3] = test system: SK-MEL-28; assay: Growth inhibition of human SK-MEL-28 cells at 10 uM after 48 hrs; type: functional; conditions: SK-MEL-28, 48 h, read-out: GI; method in brief: as §1
[4] = Cytotoxicity against human renal cancer cells at 10 uM after 48 hrs; type: functional; conditions: Cancer cell lines
[5] = Growth inhibition of human NCI-ADR-RES cells at 10 uM after 48 hrs; type: functional; conditions: read-out: GI
Method in brief: (§2)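 Single-dose primary screen in the NCI 60 human tumour cell line panel, run at the NCI facility. The panel covers nine subpanels: leukaemia, non-small cell lung, colon, CNS, melanoma, ovarian, renal, prostate and breast. Read-out was percent growth of treated cells, shown as a mean graph and reported as percent growth inhibition.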

[6] = test system: OVCAR-3; assay: Growth inhibition of human OVCAR3 cells at 10 uM after 48 hrs; type: functional; conditions: OVCAR-3, 48 h, read-out: GI; method in brief: as §2
[7] = test system: SF-268; assay: Growth inhibition of human SF268 cells at 10 uM after 48 hrs; type: functional; conditions: SF-268, 48 h, read-out: GI; method in brief: as §1
[8] = Growth inhibition of human SF539 cells at 10 uM after 48 hrs; type: functional; conditions: SF-539, 48 h, read-out: GI; method in brief: as §1
[9] = test system: HT-29; assay: Growth inhibition of human HT-29 cells at 10 uM after 48 hrs; type: functional; conditions: HT-29, 48 h, read-out: GI; method in brief: as §2
[10] = Growth inhibition of human OVCAR5 cells at 10 uM after 48 hrs; type: functional; conditions: OVCAR-5, 48 h, read-out: GI; method in brief: as §2
[11] = test system: K562; assay: Growth inhibition of human K562 cells at 10 uM after 48 hrs; type: functional; conditions: K562, 48 h, read-out: GI; method in brief: as §2
[12] = test system: SK-MEL-2; assay: Growth inhibition of human SK-MEL-2 cells at 10 uM after 48 hrs; type: functional; conditions: SK-MEL-2, 48 h, read-out: GI; method in brief: as §1
[13] = Growth inhibition of human UACC257 cells at 10 uM after 48 hrs; type: functional; conditions: UACC-257, 48 h, read-out: GI; method in brief: as §1
[14] = test system: TK-10; assay: Growth inhibition of human TK10 cells at 10 uM after 48 hrs; type: functional; conditions: TK-10, 48 h, read-out: GI; method in brief: as §1
[15] = Cytotoxicity against human CNS cancer cells at 10 uM after 48 hrs; type: functional; conditions: Cancer cell lines
[16] = test system: SK-OV-3; assay: Growth inhibition of human SKOV3 cells at 10 uM after 48 hrs; type: functional; conditions: SK-OV-3, 48 h, read-out: GI; method in brief: as §1
[17] = test system: A549; assay: Growth inhibition of human A549 cells at 10 uM after 48 hrs; type: functional; conditions: A549, 48 h, read-out: GI; method in brief: as §2
[18] = test system: CAKI-1; assay: Growth inhibition of human CAKI-1 cells at 10 uM after 48 hrs; type: functional; conditions: CAKI-1, 48 h, read-out: GI; method in brief: as §2
[19] = Growth inhibition of human UO31 cells at 10 uM after 48 hrs; type: functional; conditions: UO-31, 48 h, read-out: GI; method in brief: as §1
[20] = test system: BT-549; assay: Growth inhibition of human BT549 cells at 10 uM after 48 hrs; type: functional; conditions: BT-549, 48 h, read-out: GI; method in brief: as §2
[21] = Cytotoxicity against human prostate cancer cells at 10 uM after 48 hrs; type: functional; conditions: Cancer cell lines
[22] = test system: 786-0; assay: Growth inhibition of human 786-0 cells at 10 uM after 48 hrs; type: functional; conditions: 786-0, 48 h, read-out: GI; method in brief: as §2
[23] = test system: MCF7; assay: Growth inhibition of human MCF7 cells at 10 uM after 48 hrs; type: functional; conditions: MCF7, 48 h, read-out: GI; method in brief: as §2
[24] = test system: SNB-19; assay: Growth inhibition of human SNB19 cells at 10 uM after 48 hrs; type: functional; conditions: SNB-19, 48 h, read-out: GI; method in brief: as §1
[25] = test system: SR; assay: Growth inhibition of human SR cells at 10 uM after 48 hrs; type: functional; conditions: read-out: GI; method in brief: as §1
[26] = Growth inhibition of human EKVX cells at 10 uM after 48 hrs; type: functional; conditions: read-out: GI; method in brief: as §2
[27] = test system: OVCAR-8; assay: Growth inhibition of human OVCAR8 cells at 10 uM after 48 hrs; type: functional; conditions: OVCAR-8, 48 h, read-out: GI; method in brief: as §2
[28] = Growth inhibition of human OVCAR4 cells at 10 uM after 48 hrs; type: functional; conditions: OVCAR-4, 48 h, read-out: GI; method in brief: as §2
[29] = Growth inhibition of human HCC2998 cells at 10 uM after 48 hrs; type: functional; conditions: HCC 2998, 48 h, read-out: GI; method in brief: as §2
[30] = test system: MDA-MB-435; assay: Growth inhibition of human MDA-MB-435 cells at 10 uM after 48 hrs; type: functional; conditions: MDA-MB-435, 48 h, read-out: GI; method in brief: as §2
[31] = test system: PC-3; assay: Growth inhibition of human PC3 cells at 10 uM after 48 hrs; type: functional; conditions: PC-3, 48 h, read-out: GI; method in brief: as §2
[32] = test system: NCI-H23; assay: Growth inhibition of human NCI-H23 cells at 10 uM after 48 hrs; type: functional; conditions: NCI-H23, 48 h, read-out: GI; method in brief: as §2
[33] = test system: NCI-H322M; assay: Growth inhibition of human NCI-H322M cells at 10 uM after 48 hrs; type: functional; conditions: read-out: GI; method in brief: as §2
[34] = Growth inhibition of human Hs 578T cells at 10 uM after 48 hrs; type: functional; conditions: read-out: GI; method in brief: as §2
[35] = test system: MDA-MB-231; assay: Growth inhibition of human MDA-MB-231 cells at 10 uM after 48 hrs; type: functional; conditions: MDA-MB-231, 48 h, read-out: GI; method in brief: as §2
[36] = test system: T47D; assay: Growth inhibition of human T47D cells at 10 uM after 48 hrs; type: functional; conditions: read-out: GI; method in brief: as §1
[37] = test system: NCI-H226; assay: Growth inhibition of human NCI-H226 cells at 10 uM after 48 hrs; type: functional; conditions: NCI-H226, 48 h, read-out: GI; method in brief: as §2
[38] = test system: CCRF-CEM; assay: Growth inhibition of human CCRF-CEM cells at 10 uM after 48 hrs; type: functional; conditions: read-out: GI; method in brief: as §2
[39] = test system: SW-620; assay: Growth inhibition of human SW620 cells at 10 uM after 48 hrs; type: functional; conditions: SW-620, 48 h, read-out: GI; method in brief: as §1
[40] = test system: MOLT-4; assay: Growth inhibition of human MOLT4 cells at 10 uM after 48 hrs; type: functional; conditions: MOLT-4, 48 h, read-out: GI; method in brief: as §2
[41] = test system: NCI-H460; assay: Growth inhibition of human NCI-H460 cells at 10 uM after 48 hrs; type: functional; conditions: NCI-H460, 48 h, read-out: GI; method in brief: as §2

## COc1cc(/C=C2\CCCc3c2nc(C)nc3-c2cc(OC)c(OC)c(OC)c2)cc(OC)c1OC
[1]
  inhibition of growth at 10 µM: 78.1%
[2]
  IC50: 0.5 µM
[3]
  inhibition of growth at 10 µM: 68.1%
[4]
  CC50: > 100 µM
  GI50: 2.2 µM
  TGI: 42 µM
[5]
  inhibition of growth at 10 µM: 85.6%
[6]
  inhibition of growth at 10 µM: 72%
[7]
  inhibition of growth at 10 µM: 78.8%
[8]
  inhibition of growth at 10 µM: 86.5%
[9]
  inhibition of growth at 10 µM: 92.1%
[10]
  inhibition of growth at 10 µM: 89.2%
[11]
  inhibition of growth at 10 µM: 88.9%
[12]
  inhibition of growth at 10 µM: 73.4%
[13]
  inhibition of growth at 10 µM: 56.2%
[14]
  inhibition of growth at 10 µM: 55.5%
[15]
  GI50: 34.5 µM
  TGI: > 100 µM
[15]; read-out: LC50 (the source's name)
  CC50: > 100 µM
[16]
  inhibition of growth at 10 µM: 56.1%
[17]
  inhibition of growth at 10 µM: 83.8%
[18]
  inhibition of growth at 10 µM: 88.6%
[19]
  inhibition of growth at 10 µM: 48.9%
[20]
  inhibition of growth at 10 µM: 97.1%
[21]
  GI50: 1.8 µM
  LC50: > 100 µM
  TGI: > 100 µM
[22]
  inhibition of growth at 10 µM: 82%
[23]
  inhibition of growth at 10 µM: 77%
[24]
  inhibition of growth at 10 µM: 38.8%
[25]
  inhibition of growth at 10 µM: < 30%
[26]
  inhibition of growth at 10 µM: < 30%
[27]
  inhibition of growth at 10 µM: 94.1%
[28]
  inhibition of growth at 10 µM: 57.8%
[29]
  inhibition of growth at 10 µM: 88.1%
[30]
  inhibition of growth at 10 µM: 94.8%
[31]
  inhibition of growth at 10 µM: 57.4%
[32]
  inhibition of growth at 10 µM: 66.1%
[33]
  inhibition of growth at 10 µM: 58.9%
[34]
  inhibition of growth at 10 µM: 51.4%
[35]
  inhibition of growth at 10 µM: 86.9%
[36]
  inhibition of growth at 10 µM: < 30%
[37]
  inhibition of growth at 10 µM: 62.4%

## Cc1nc2c(c(-c3ccc(Cl)cc3)n1)CCC/C2=C\c1ccc(Cl)cc1
[1]
  inhibition of growth at 10 µM: < 30%
[3]
  inhibition of growth at 10 µM: < 30%
[5]
  inhibition of growth at 10 µM: < 30%
[6]
  inhibition of growth at 10 µM: < 30%
[7]
  inhibition of growth at 10 µM: < 30%
[8]
  inhibition of growth at 10 µM: < 30%
[38]
  inhibition of growth at 10 µM: < 30%
[9]
  inhibition of growth at 10 µM: 45.6%
[10]
  inhibition of growth at 10 µM: < 30%
[11]
  inhibition of growth at 10 µM: < 30%
[12]
  inhibition of growth at 10 µM: < 30%
[13]
  inhibition of growth at 10 µM: < 30%
[14]
  inhibition of growth at 10 µM: < 30%
[16]
  inhibition of growth at 10 µM: < 30%
[17]
  inhibition of growth at 10 µM: < 30%
[39]
  inhibition of growth at 10 µM: < 30%
[18]
  inhibition of growth at 10 µM: < 30%
[19]
  inhibition of growth at 10 µM: < 30%
[20]
  inhibition of growth at 10 µM: 34%
[22]
  inhibition of growth at 10 µM: < 30%
[23]
  inhibition of growth at 10 µM: 68.7%
[24]
  inhibition of growth at 10 µM: < 30%
[25]
  inhibition of growth at 10 µM: < 30%
[40]
  inhibition of growth at 10 µM: < 30%
[26]
  inhibition of growth at 10 µM: < 30%
[27]
  inhibition of growth at 10 µM: < 30%
[28]
  inhibition of growth at 10 µM: < 30%
[29]
  inhibition of growth at 10 µM: 58.5%
[30]
  inhibition of growth at 10 µM: 77.7%
[31]
  inhibition of growth at 10 µM: < 30%
[32]
  inhibition of growth at 10 µM: < 30%
[33]
  inhibition of growth at 10 µM: < 30%
[34]
  inhibition of growth at 10 µM: < 30%
[35]
  inhibition of growth at 10 µM: < 30%
[41]
  inhibition of growth at 10 µM: < 30%
[36]
  inhibition of growth at 10 µM: < 30%
[37]
  inhibition of growth at 10 µM: < 30%
